Source: PubChem
UPR CHOP act: apoptotic UPR (CHOP) activation; CHO-CHOP luciferase reporter, luminescence; percent of tunicamycin response over DMSO baseline; activation, % at 10 µM; 330,000 tested, 0.34% active;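 active = at 10 µM dose, activation of 40% or more, normalized to positive control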
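System: CHO-CHOP luciferase reporter cell line | Buffer or medium: F12 medium containing 10% fetal bovine serum | Doses: One dose, 10 µM in 0.5% DMSO | Times: 6 h compound exposure at 37 °C after overnight seeding | Signal: Luciferase luminescence | Read-out: % activation vs tunicamycin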
XBP1 UPR activ: activators of adaptive arm of unfolded protein response (XBP1) | AID 463104 | 330,000 tested, 0.33% active | CHO-XBP1 luciferase reporter, IRE1-XBP1 UPR activation, luminescence; percent of tunicamycin response, DMSO as zero | activation, % at 20 µM;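 active = versus positive control, 20 µM dose yields 30% or more activation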
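incubation = overnight seeding at 37 °C, 6 h compound treatment at 37 °C | assay system = CHO-XBP1 cells stably carrying IRE1-XBP1-driven luciferase reporter | input = 1000 cells per well | detection = luciferase luminescence | dosing = single point, 20 µM final compound, 1% DMSO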
CHOP inhibitor: blocks CHOP induction under ER stress; CHO-K1 CHOP-promoter luciferase, tunicamycin-induced, 15-18 h; inhibition, % at 10 µM; 220,000 tested, 3.8% active;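 active = compounds that reduced the stress-induced luciferase reporter signal by more than about 70% of percent inhibition, limit read from the data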
Jurkat NFkB inh: inhibitors of the PMA/ionomycin-induced NF-kB reporter in Jurkat cells. PMA/ionomycin-induced NF-kB luciferase reporter, luminescence. inhibition, % at 4 µM. 330,000 tested, 0.53% active; in the data active = inhibition above about 50%
697 NFkB inh: inhibitors of the PMA/ionomycin-induced NF-kB reporter in 697 B cells. inhibition, % at 4 µM. AID 435022. 330,000 tested, 0.33% active. 697 B-cell NF-kB luciferase reporter, 16 h; in the data active = inhibition above about 35%
Each line names hits and unclear results; the compound was inactive in the other large screens. This is one part of a sample in which hits are shown more often than they occur.

Cc1cc(N2CCN(c3ccc(F)cc3)CC2)nc2cc(O)ccc12	CHOP inhibitor 82
O=C1NN(c2ccccc2)C(=O)/C1=C/c1cccs1	XBP1 UPR activ 31
COc1ccc(S(=O)(=O)N(C)c2ccc(C(=O)NCc3ccco3)cc2)cc1OC	none (no result: CHOP inhibitor)
CCCCOC(=O)C1=C(C)Nc2nnnn2C1c1ccccc1Cl (centres undefined)	CHOP inhibitor 83
CC1(C)OC(=O)C=C[C@]2(C)[C@H]3CC[C@@]4(C)[C@H](C(=O)O)OC(=O)[C@H]5O[C@]54[C@]3(C)C(=O)C[C@@H]12	none (no result: CHOP inhibitor)
Cc1cccc(NC(=O)CSc2nc3nc4c(cc3c(=O)n2-c2ccccc2)CCCC4)c1	CHOP inhibitor 80
CCN1CCN(C(c2cccnc2)c2c(NC(=O)c3ccco3)sc(C)c2C)CC1 (centres undefined)	none (no result: CHOP inhibitor)
CCOC(=O)c1cnc(SCC(=O)Nc2cc(OC)cc(OC)c2)nc1N	CHOP inhibitor 76
CCOc1ccc(S(=O)(=O)NC(C)(C)C)cc1-c1nc2c(C(C)(C)C)nn(C)c2c(=O)[nH]1	CHOP inhibitor 81
COc1ccc(/C=N/NC(=O)Cn2nc([N+](=O)[O-])cc2C)c(OC)c1OC	none
Cc1ccc(C(=O)CSc2nnc(CNc3ccc(C)cc3C)o2)cc1	CHOP inhibitor 71.5
COc1ccc(NC(=O)Nc2c(O)ccc3ccccc23)cc1	none (no result: CHOP inhibitor)
NC(=O)c1ccc(NC(=O)Nc2ccc3c(c2)OCO3)cc1	none (no result: CHOP inhibitor)
Cc1ccc(NS(=O)(=O)c2ccc3c(c2)n(C)c(=O)n3C)cc1C	none (no result: CHOP inhibitor)
COc1ccc(OC)c(-c2csc(NC(=O)CSc3ccc([N+](=O)[O-])cc3)n2)c1	none
CC(C)(C)c1ccc(C(=O)NCCC(=O)NNC(=O)COc2ccccc2F)cc1	none (no result: CHOP inhibitor)
O=C(COC(=O)c1cccc(C(F)(F)F)c1)NC(=O)NC1CCCC1	none (no result: CHOP inhibitor)
O=C(N/C(=C\c1ccccc1)C(=O)N1CCCCC1)c1ccco1	none (no result: CHOP inhibitor)
CN(C)c1cccc(C(=O)OCc2cc(=O)oc3cc(O)ccc23)c1	CHOP inhibitor 90
COc1ccc(CN2CCNC(=O)C2CC(=O)NCCCC2CCCC2)c(C)c1C (centres undefined)	none (no result: CHOP inhibitor)
O=c1c(C=NCCCn2ccnc2)c(-c2ccccc2)[nH]n1-c1nc2ccccc2s1	none
COc1ccccc1CNS(=O)(=O)c1ccc2c(c1)CC(C)N2C(=O)C1CCC1 (centres undefined)	none (no result: CHOP inhibitor)
COc1cc(C=C(c2nc3ccccc3s2)c2nc3ccccc3s2)ccc1O	CHOP inhibitor 74
CC1CN(c2nc(-c3ccccc3)nc3ccccc23)CC(C)O1 (centres undefined)	CHOP inhibitor 82.0
OC(CNCCc1ccc(Cl)cc1)COc1ccc2ccccc2c1 (centres undefined)	CHOP inhibitor 100 (no result: UPR CHOP act, XBP1 UPR activ, Jurkat NFkB inh, 697 NFkB inh)
CCOc1cc(/C=N\NC(=O)Cn2nc([N+](=O)[O-])cc2C)ccc1OCc1cccc2ccccc12	CHOP inhibitor 88
COC(=O)c1c(NC(=O)c2ccn(C)n2)sc2c1CCC2	none (no result: CHOP inhibitor)
O=C(NNC(=O)c1cc(-c2ccc(Cl)c(Cl)c2)nc2ccccc12)Nc1ccccc1	CHOP inhibitor 89.2
COc1ccc(N/C=C(\C#N)c2ccc(OCCCF)cc2)cc1	none
O=C(c1ccncc1)N1CCN(S(=O)(=O)c2cccc(Cl)c2)CC1	none (no result: CHOP inhibitor)
C=CC[C@@H](CC(=O)OC(C)(C)C)C(=O)OC[C@H]1CCCN1C(=O)[C@@H](CC=C)CC(=O)NCCO	none (no result: CHOP inhibitor)
Oc1nc(Nc2cccc(Cl)c2)sc1/C=C1\C=Nc2ccccc21	CHOP inhibitor 79
Cc1ccc(C)c(N2CCN(C(=O)c3csc4ccccc34)CC2)c1	CHOP inhibitor 80.0
COC(=O)c1ccc(COC(=O)c2ccc(N(C)C)cc2)cc1	CHOP inhibitor 80
Cc1cc(=O)[nH]c(SCC(=O)N2CCN(C(c3ccccc3)c3ccccc3)CC2)n1	CHOP inhibitor 74
O=S(=O)(c1ccc(Cl)c(C(F)(F)F)c1)N1CCN(c2ccccn2)CC1	CHOP inhibitor 72
OC(COc1ccc2cc(Br)ccc2c1)CN1CCN(c2ccccn2)CC1 (centres undefined)	CHOP inhibitor 78.9
Cc1ccc(OCc2nnc(N)s2)cc1C	none
O=C(Nc1ccon1)Nc1cc(Cl)ccc1Cl	none (no result: CHOP inhibitor)
Cc1ccc(S(=O)(=O)NC(C)C(c2cccs2)N2CCN(c3ccccc3)CC2)cc1 (centres undefined)	CHOP inhibitor 78
COc1ccccc1-c1cc(SC)c(C#N)c(=O)o1	CHOP inhibitor 94
COc1ccccc1NS(=O)(=O)c1cc([N+](=O)[O-])ccc1N/N=C/c1c(C)[nH]c2ccccc12	CHOP inhibitor 84
Nc1c(C(=O)CSc2nnc(-c3ccccc3)o2)c(=O)[nH]c(=O)n1C1CC1	none (no result: CHOP inhibitor)
Cc1ccc(Nc2nnc(SCC(=O)Nc3ncc(C(F)(F)F)cc3Cl)s2)cc1	CHOP inhibitor 74
CC(=O)N1N=C(c2ccco2)CC1c1ccc(Cl)o1 (centres undefined)	none (no result: CHOP inhibitor)
Cc1ccccc1C(=O)NC(=S)Nc1ccc(S(=O)(=O)N(C)c2ccccc2)cc1	CHOP inhibitor 77
S=C(NNc1ccnc2cc(Cl)ccc12)Nc1ccccc1Cl	CHOP inhibitor 96
O=C(NCCN1CCOCC1)c1cc(-c2ccc(Br)cc2)on1	none
CCNS(=O)(=O)c1ccc(NC(=O)Nc2ccc3c(c2)OCO3)cc1	none (no result: CHOP inhibitor)
CC(C)NC(=O)NC(=O)COC(=O)c1ccc(S(=O)(=O)Nc2ccccc2)cc1	none
O=C(NCc1ccco1)c1cc2n(n1)C(C(F)(F)F)CC(c1ccc(Br)cc1)N2 (centres undefined)	CHOP inhibitor 77
CCc1ccc(CNC(=O)c2ccc(NC(=O)C3=CSCCO3)cc2)cc1	none (no result: CHOP inhibitor)
O=C(NCc1ccco1)c1cc2n(n1)C(C(F)(F)F)CC(c1ccc(Cl)c(Cl)c1)N2 (centres undefined)	CHOP inhibitor 88
COc1ccc(CNC(=O)c2cc(-c3ccncc3)nc3c(C)cc(C)cc23)cc1OC	CHOP inhibitor 89
Cc1ccc2nc(NC(=O)CN3CCN(c4ccccn4)CC3)sc2c1	none (no result: CHOP inhibitor)
CCN(C(=O)COC(=O)c1nccnc1N)c1cccc2ccccc12	none (no result: CHOP inhibitor)
O=c1oc2cc(OCc3ccc([N+](=O)[O-])cc3)ccc2c2c1CCCC2	CHOP inhibitor 77
O=C(COC(=O)c1ccc(S(=O)(=O)N2CCCCCC2)cc1)NCc1ccc(Cl)cc1	none (no result: CHOP inhibitor)
Cc1ccc(C2=NOC(=O)/C2=C\C=C\c2ccccc2)cc1	CHOP inhibitor 89.6 (no result: UPR CHOP act, XBP1 UPR activ, Jurkat NFkB inh, 697 NFkB inh)
Cc1cc(C)c(C)c(OCCN2CC(C)OC(C)C2)c1 (centres undefined)	none (no result: CHOP inhibitor)
CSc1ncccc1C(=O)NC1CCCc2c1cnn2-c1ccc(C)c(C)c1 (centres undefined)	none (no result: CHOP inhibitor)
CCCCn1c(C23CC4CC(CC(C4)C2)C3)n[nH]c1=S	none (no result: CHOP inhibitor)
COc1ccc(OC)c(S(=O)(=O)N2CCN(CC(O)COc3ccccc3)CC2)c1 (centres undefined)	none (no result: CHOP inhibitor)
